# Assay results as given in ChEMBL document CHEMBL1151705, “Novel azalides derived from 16-membered macrolides. Part II: Isolation of the linear 9-formylcarboxylic acid and its sequential macrocyclization with an amino alcohol or an azidoamine” (2008).
# Tests used:
# Format in all cases: functional
# [1] = tested on: Haemophilus influenzae; test: Antimicrobial activity against drug-susceptible Haemophilus influenzae 4 after 20 hrs by agar dilution method
# Outline: (§1)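 Streptococci, H. influenzae and M. catarrhalis were precultured on blood agar plates. Suspensions of about 10⁶ CFU/ml were inoculated onto sensitivity disk agar supplemented with 5% horse blood and incubated at 37 °C for 20 h. MIC was read as the lowest drug concentration with no visible growth.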
# [2] = tested on: Streptococcus pneumoniae; test: Antimicrobial activity against drug-susceptible Streptococcus pneumoniae DP1 Type1 after 20 hrs by agar dilution method; outline: as §1
# [3] = tested on: Streptococcus pneumoniae; test: Antimicrobial activity against Streptococcus pneumoniae 7 expressing inducible ermB after 20 hrs by agar dilution method; outline: as §1
# [4] = tested on: Streptococcus pyogenes; test: Antimicrobial activity against drug-susceptible Streptococcus pyogenes 1 after 20 hrs by agar dilution method; outline: as §1
# [5] = tested on: Staphylococcus aureus; test: Antimicrobial activity against drug-susceptible Staphylococcus aureus 2 after 20 hrs by agar dilution method
# Outline: (§2)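 Agar dilution MIC. S. aureus seed culture was grown in sensitivity test broth. Cell suspension (about 10⁶ CFU/ml) was inoculated onto sensitivity disk agar with 5% horse blood and incubated at 37 °C for 20 h. MIC was the lowest drug concentration that prevented visible growth.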
# [6] = tested on: Moraxella catarrhalis; test: Antimicrobial activity against drug-susceptible Moraxella catarrhalis 2 after 20 hrs by agar dilution method; outline: as §1
# [7] = tested on: Moraxella catarrhalis; test: Antimicrobial activity against drug-susceptible Moraxella catarrhalis 1 after 20 hrs by agar dilution method; outline: as §1
# [8] = tested on: Streptococcus pneumoniae; test: Antimicrobial activity against Streptococcus pneumoniae 8 expressing inducible ermB after 20 hrs by agar dilution method; outline: as §1
# [9] = tested on: Haemophilus influenzae; test: Antimicrobial activity against drug-susceptible Haemophilus influenzae 3 after 20 hrs by agar dilution method; outline: as §1
# [10] = tested on: Haemophilus influenzae; test: Antimicrobial activity against drug-susceptible Haemophilus influenzae 1 after 20 hrs by agar dilution method; outline: as §1
# [11] = tested on: Staphylococcus aureus; test: Antimicrobial activity against drug-susceptible Staphylococcus aureus 209P JC-1 after 20 hrs by agar dilution method; outline: as §2
# [12] = tested on: Streptococcus pyogenes; test: Antimicrobial activity against Streptococcus pyogenes 3 expressing mefA after 20 hrs by agar dilution method; outline: as §1
# [13] = tested on: Haemophilus influenzae; test: Antimicrobial activity against drug-susceptible Haemophilus influenzae 2 after 20 hrs by agar dilution method; outline: as §1
# [14] = tested on: Streptococcus pneumoniae; test: Antimicrobial activity against Streptococcus pneumoniae 9 expressing mefA after 20 hrs by agar dilution method; outline: as §1
# [15] = tested on: Streptococcus pneumoniae; test: Antimicrobial activity against Streptococcus pneumoniae 10 expressing mefA after 20 hrs by agar dilution method; outline: as §1
# [16] = tested on: Staphylococcus aureus; test: Antimicrobial activity against drug-susceptible Staphylococcus aureus 3 after 20 hrs by agar dilution method; outline: as §2
# [17] = tested on: Streptococcus pneumoniae; test: Antimicrobial activity against drug-susceptible Streptococcus pneumoniae 2 after 20 hrs by agar dilution method; outline: as §1
# [18] = tested on: Streptococcus pneumoniae; test: Antimicrobial activity against drug-susceptible Streptococcus pneumoniae 3 after 20 hrs by agar dilution method; outline: as §1
# [19] = tested on: Streptococcus pyogenes; test: Antimicrobial activity against Streptococcus pyogenes 2 constitutively expressing ermB after 20 hrs by agar dilution method; outline: as §1
# [20] = tested on: Staphylococcus aureus; test: Antimicrobial activity against Staphylococcus aureus 6 expressing inducible ermB after 20 hrs by agar dilution method; outline: as §2
# [21] = tested on: Staphylococcus aureus; test: Antimicrobial activity against Staphylococcus aureus 4 constitutively expressing ermA after 20 hrs by agar dilution method; outline: as §2
# [22] = tested on: Staphylococcus aureus; test: Antimicrobial activity against Staphylococcus aureus 5 expressing inducible ermB after 20 hrs by agar dilution method; outline: as §2
# [23] = tested on: Streptococcus pneumoniae; test: Antimicrobial activity against Streptococcus pneumoniae 5 constitutively expressing ermB/mefA after 20 hrs by agar dilution method; conditions: Streptococcus pneumoniae, 20 h; read-out: MIC; outline: as §1
# [24] = tested on: Streptococcus pneumoniae; test: Antimicrobial activity against Streptococcus pneumoniae 4 constitutively expressing ermB after 20 hrs by agar dilution method; conditions: Streptococcus pneumoniae, 20 h; read-out: MIC; outline: as §1
# [25] = tested on: Streptococcus pneumoniae; test: Antimicrobial activity against Streptococcus pneumoniae 6 constitutively expressing ermB after 20 hrs by agar dilution method; conditions: Streptococcus pneumoniae, 20 h; read-out: MIC; outline: as §1
# [26] = Haemophilus influenzae, 20 h, read-out: MIC
# [27] = Streptococcus pneumoniae, 20 h, read-out: MIC
# [28] = Streptococcus pyogenes, 20 h, read-out: MIC
# [29] = Staphylococcus aureus, 20 h, read-out: MIC
# [30] = Moraxella catarrhalis, 20 h, read-out: MIC
# [31] = Staphylococcus aureus, 209P, 20 h, read-out: MIC
smiles,measurement,setting,value
CCOC(=O)[C@H]1[C@H](C)O[C@@H](O[C@H]2[C@H](N(C)C)[C@@H](O)[C@H](O[C@H]3[C@@H](CC=O)C[C@@H](C)[C@@H](O)CN(C)CCC(CCCc4cnc5ccccc5c4)NC(=O)C[C@@H](OC(=O)CC)[C@@H]3OC)O[C@@H]2C)C[C@@]1(C)O (stereo in doubt),MIC,[1],16 mg/L
same,MIC,[2],0.03 mg/L
same,MIC,[3],8 mg/L
same,MIC,[4],0.25 mg/L
same,MIC,[5],2 mg/L
same,MIC,[6],4 mg/L
same,MIC,[7],8 mg/L
same,MIC,[8],8 mg/L
same,MIC,[9],8 mg/L
same,MIC,[10],32 mg/L
same,MIC,[11],1 mg/L
same,MIC,[12],1 mg/L
same,MIC,[13],2 mg/L
same,MIC,[14],0.06 mg/L
same,MIC,[15],0.06 mg/L
same,MIC,[16],0.5 mg/L
same,MIC,[17],0.06 mg/L
same,MIC,[18],0.06 mg/L
CCOC(=O)[C@H]1[C@H](C)O[C@@H](O[C@H]2[C@H](N(C)C)[C@@H](O)[C@H](O[C@H]3[C@@H](CC=O)C[C@@H](C)[C@@H](O)CN(C)CC(CCCc4ccnc5ccccc45)CCOC(=O)C[C@@H](OC(=O)CC)[C@@H]3OC)O[C@@H]2C)C[C@@]1(C)O (stereo in doubt; form 1),MIC,[1]; [26],8 mg/L
same,MIC,[19],> 128 mg/L
same,MIC,[2]; [27],0.015 mg/L
same,MIC,[3]; [27],16 mg/L
same,MIC,[4]; [28],0.06 mg/L
same,MIC,[5]; [29],0.5 mg/L
same,MIC,[6]; [30],1 mg/L
same,MIC,[7]; [30],1 mg/L
same,MIC,[20],0.5 mg/L
same,MIC,[21],> 128 mg/L
same,MIC,[8]; [27],16 mg/L
same,MIC,[22]; [29],0.25 mg/L
same,MIC,[9]; [26],8 mg/L
same,MIC,[23],> 128 mg/L
same,MIC,[10]; [26],32 mg/L
same,MIC,[11]; [31],0.25 mg/L
same,MIC,[12]; [28],0.25 mg/L
same,MIC,[24],> 128 mg/L
same,MIC,[14]; [27],0.03 mg/L
same,MIC,[25],> 128 mg/L
same,MIC,[15]; [27],0.03 mg/L
same,MIC,[16]; [29],0.25 mg/L
same,MIC,[17]; [27],0.03 mg/L
same,MIC,[18]; [27],0.03 mg/L
CCOC(=O)[C@H]1[C@H](C)O[C@@H](O[C@H]2[C@H](N(C)C)[C@@H](O)[C@H](O[C@H]3[C@@H](CC=O)C[C@@H](C)[C@@H](O)CN(C)CC(/C=C/Cc4ccnc5ccccc45)CCOC(=O)C[C@@H](OC(=O)CC)[C@@H]3OC)O[C@@H]2C)C[C@@]1(C)O (stereo in doubt; form 1),MIC,[1]; [26],8 mg/L
same,MIC,[19],> 128 mg/L
same,MIC,[2]; [27],0.015 mg/L
same,MIC,[3],8 mg/L
same,MIC,[4],0.03 mg/L
same,MIC,[5]; [29],0.5 mg/L
same,MIC,[6]; [30],1 mg/L
same,MIC,[7]; [30],1 mg/L
same,MIC,[20],0.25 mg/L
same,MIC,[21],> 128 mg/L
same,MIC,[8],8 mg/L
same,MIC,[22]; [29],0.13 mg/L
same,MIC,[9]; [26],8 mg/L
same,MIC,[23],> 128 mg/L
same,MIC,[10]; [26],16 mg/L
same,MIC,[11]; [31],0.13 mg/L
same,MIC,[12]; [28],0.13 mg/L
same,MIC,[24],> 128 mg/L
same,MIC,[14]; [27],0.03 mg/L
same,MIC,[25],> 128 mg/L
same,MIC,[15]; [27],0.03 mg/L
same,MIC,[16]; [29],0.13 mg/L
same,MIC,[17]; [27],0.03 mg/L
same,MIC,[18]; [27],0.03 mg/L
CCOC(=O)[C@H]1[C@H](C)O[C@@H](O[C@H]2[C@H](N(C)C)[C@@H](O)[C@H](O[C@H]3[C@@H](CC=O)C[C@@H](C)[C@@H](O)CN(C)CCC(C/C=C/c4cnc5ccccc5c4)NC(=O)C[C@@H](OC(=O)CC)[C@@H]3OC)O[C@@H]2C)C[C@@]1(C)O (stereo in doubt; form 2),MIC,[1],32 mg/L
same,MIC,[2],0.13 mg/L
same,MIC,[3],>128 mg/L
same,MIC,[4],0.5 mg/L
same,MIC,[5],2 mg/L
same,MIC,[6],4 mg/L
same,MIC,[7],8 mg/L
same,MIC,[8],>128 mg/L
same,MIC,[22],1 mg/L
same,MIC,[9],16 mg/L
same,MIC,[10],64 mg/L
same,MIC,[11],1 mg/L
same,MIC,[12],4 mg/L
same,MIC,[13],4 mg/L
same,MIC,[14],0.5 mg/L
same,MIC,[15],0.25 mg/L
same,MIC,[16],0.5 mg/L
same,MIC,[17],0.25 mg/L
same,MIC,[18],0.25 mg/L
